The text below walks through data of ChEMBL document CHEMBL2029208 (Bioorg Med Chem, 2012).

The subject of data set [1] is Mycobacterium tuberculosis. In words: microbe, parasite or virus in culture. Particulars: H37Ra. Type of data set: functional.
The subject of data set [2] is Mycobacterium tuberculosis. In words: Antimycobacterial activity against Mycobacterium tuberculosis H37Ra infected in gamma interferon-knockout mouse assessed as reduction in lung CFU load at 25 mg/kg, po BID dosage beginning at 15 post infection for 9 days (reference value: 8.86 +/- 0.02 log10CFU). Type of data set: functional.
The test system of data set [3] is Mycobacterium tuberculosis. Kind of data set: Antimycobacterial activity against Mycobacterium tuberculosis H37Ra infected in gamma interferon-knockout mouse assessed as reduction in spleen CFU load at 25 mg/kg, po BID dosage beginning at 15 post infection for 9 days (reference value: 7.30 +/- 0.09 log10CFU). The data set is classed as functional.
In data set [4] the test system is Mycobacterium tuberculosis. Kind of data set: Antimycobacterial activity against Mycobacterium tuberculosis H37Ra infected in gamma interferon-knockout mouse assessed as reduction in spleen CFU load at 150 mg/kg, po BID dosage beginning at 15 post infection for 9 days (reference value: 7.30 +/- 0.09 log10CFU). The data set is classed as functional.
For data set [5], the system named is Mycobacterium tuberculosis. Kind of data set: Antimycobacterial activity against Mycobacterium tuberculosis H37Ra infected in gamma interferon-knockout mouse assessed as reduction in lung CFU load at 150 mg/kg, po BID dosage beginning at 15 post infection for 9 days (reference value: 8.86 +/- 0.02 log10CFU). The data set is classed as functional.
The nature of data set [6]: Drug uptake in mouse serum at 140 mg/kg, po administered in 30% Captisol measured after 2 hrs by LC-MS/MS analysis. Type of data set: ADME, organism-based. On the set-up: dose 140 mg/kg, route oral. Particulars: read-out: Drug uptake. The gist of the method:
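Non-genetically modified mice were dosed at 140 mg/kg in 30% Captisol by gavage. Blood was clotted for at least 1 h and spun at ~3000g for 15 min, and serum was frozen at −70°C. Serum was diluted 4:1 with methanol containing warfarin (final 5 μM) as internal standard and centrifuged. Samples were quantified by LC/MS against a 7-point calibration curve.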

Data set [7] has as its system Mycobacterium tuberculosis. In words: Antimycobacterial activity against Mycobacterium tuberculosis H37Ra at 10 uM. The data set is classed as functional, organism-based.

Converted amounts (≈) assume the structure as drawn. The source made the active and inactive calls. No cut-off for these calls is given here.

Turning to `NNC(=O)c1ccncc1` [ISONIAZID], the MIC in data set [1] is 0.08 µg/mL (≈ 0.583 µM). Further, the log10cfu amounted to 5.41 in data set [2] and 3.63 in data set [3].
Turning to `COC(=O)c1ccc(NC(=O)NC23CC4CC(CC(C4)C2)C3)cc1O`, the log10cfu in data set [4] was 7.31; in data set [5] it was 8.77. The concentration at 2 h in data set [6] came to 3000 nM. The same compound returned an MIC in data set [1] of 1.1 µg/mL (≈ 3.19 µM). In addition, the result in data set [7] was inactive.
